This is a sample that favours compounds with a hit; in the whole collection about 1.6% have one here.
NCF1 inh – p47phox/p22phox peptide binding inhibitors, primary screen, biochemical, uHTS, NADPH oxidase regulatory subunit | Neutrophil cytosol factor 1 (Homo sapiens), P14598 | hit rate 0.53% among 220,000 | inhibition, % at 24.7 µM | fluorescence polarization, 2 h;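 active = inhibition above about 30%, limit read from the data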
Target sequence (P14598 whole entry, looked up): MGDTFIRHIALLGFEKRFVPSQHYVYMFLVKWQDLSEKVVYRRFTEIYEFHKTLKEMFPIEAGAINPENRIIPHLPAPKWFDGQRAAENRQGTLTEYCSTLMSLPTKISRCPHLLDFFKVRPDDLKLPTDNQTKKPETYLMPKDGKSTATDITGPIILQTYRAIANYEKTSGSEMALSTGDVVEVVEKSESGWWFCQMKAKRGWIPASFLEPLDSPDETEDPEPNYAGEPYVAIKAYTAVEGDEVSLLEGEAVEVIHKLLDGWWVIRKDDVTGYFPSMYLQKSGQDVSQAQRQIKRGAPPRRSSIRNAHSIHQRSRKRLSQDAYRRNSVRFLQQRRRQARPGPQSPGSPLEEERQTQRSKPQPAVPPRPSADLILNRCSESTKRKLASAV
sdo1 growth – growth rescue of sdo1-depleted yeast, primary screen, S. cerevisiae, bone marrow failure model; S. cerevisiae sdo1-depleted JHY4D growth rescue, OD600 30 h; active compounds read high; pdr5 snq2 efflux-pump mutant strain; z-score at 10 µM; hit rate 0.21% among 140,000; AID 817, 2007;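 active = z-score above 3 at both the 24 hr and the 30 hr optical density reads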
Yeast life ext – compounds extending yeast replicative lifespan, primary screen, S. cerevisiae, OD615; hit rate 0.68% among 130,000; AID 775, 2007; S. cerevisiae growth with nicotinamide; deaD strain in restrictive glucose medium; inhibition of the nicotinamide effect, % at 10 µM;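 active = inhibition above a set limit, placed 3 SD over the median of all compounds, cut at about 26% in these data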
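Assay system: DeaD-strain S. cerevisiae. Medium: CSMM-D glucose medium, restrictive. Reagent: nicotinamide, 1.5 mM, co-present with compound. Compound: 10 µM single point, 0.25% DMSO. Schedule: culture preincubation 4 h, compound exposure 48 h, both 30 °C. Detection: absorbance at 615 nm.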
RBBP9 inhibitor – human RBBP9 inhibitors, primary screen, biochemical, fluorescence polarization, FP-Rh probe, HTS; Serine hydrolase RBBP9 (Homo sapiens), O75884; recombinant RBBP9; inhibition, % at 7.94 µM; hit rate 0.2% among 220,000; AID 1515, 2009;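 active = inhibition above the campaign mean of all tested compounds plus 3 SD, cut at about 14% in these data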
Target sequence (O75884 whole entry, looked up): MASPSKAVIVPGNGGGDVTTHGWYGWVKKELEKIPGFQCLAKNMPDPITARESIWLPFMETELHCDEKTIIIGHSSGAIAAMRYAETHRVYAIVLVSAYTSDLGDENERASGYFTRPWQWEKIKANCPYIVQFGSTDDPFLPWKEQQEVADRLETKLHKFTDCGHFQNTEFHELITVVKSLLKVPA
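Controls: DMSO-treated enzyme wells and wells lacking RBBP9 | Material: RBBP9 protein | Technique: Fluorescence polarization | Replication: Single well per compound, no replicates | Buffer or medium: Tris-NaCl-Pluronic buffer, pH 8.0 | Timing: 30 min compound preincubation, 45 min probe labeling, 25 °C | Read-out basis: Percent inhibition from mP, scaled between DMSO and no-protein wells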
Yeast growth inh – growth inhibitors of yeast BB579 in restrictive medium, primary screen, yeast lifespan-shortening project, S. cerevisiae; inhibition, % at 10 µM; hit rate 0.51% among 140,000; OD615, 48 h;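 active = inhibition above a set limit, 3 SD over the mean compound inhibition, cut at about 44% in these data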
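Detection: OD615 turbidity measurement; Material: Saccharomyces cerevisiae DeaD strain BB579, replicative lifespan model yeast; Timing: 48 h exposure, 30 °C; Doses: single 10 µM dose; Medium: CSMM-D restrictive synthetic medium containing dextrose (glucose); Controls: amphotericin B at 10 µg/mL as positive control.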
Tb hexokinase – Trypanosoma brucei hexokinase 1 inhibitors, primary screen, biochemical, G6PDH-coupled NADH absorbance, MLSCN library. recombinant TbHK1, G6PDH-coupled NADH A340. inhibition, % at 10 µM. hexokinase 1 [Trypanosoma brucei]. hit rate 0.11% among 220,000;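 active = inhibition of 50% or more in the single-dose primary screen; inactive = inhibition below 50%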
A number is an active result; i = inactive; nt = no result given; + = active, no number.

SMILES	NCF1 inh	sdo1 growth	Yeast life ext	RBBP9 inhibitor	Yeast growth inh	Tb hexokinase
CC(C)(C)NC(=O)Cc1ccc(Cl)c(Cl)c1	i	nt	nt	i	nt	i
CCCCCCCCCCCCCCCCn1cc[n+](CC(C)=O)c1	96.4	nt	nt	i	nt	i
COc1ccc(C(=O)OCc2csc(C)n2)c(O)c1	i	nt	nt	i	nt	i
COc1ccc(C(=O)NNC(=S)NC(=O)c2ccco2)cc1	i	i	33	i	i	i
Cc1ccc(OCc2nnc(N)s2)cc1C	i	nt	nt	i	nt	i
CN1CCN(S(=O)(=O)c2ccc(N3CCN(S(=O)(=O)/C=C/c4ccccc4)CC3)nc2)CC1	39.7	i	i	i	i	i
Cc1ccc2c(c1)C(=O)c1c(C(=O)O)cccc1-2	i	nt	nt	i	nt	i
CCC1CC(C)(C(=O)Nc2ccc(S(N)(=O)=O)cc2)OC1=O (stereo not drawn)	+	i	49	i	i	i
CC(C)N=c1c([N+](=O)[O-])nn(C)n1O	i	nt	nt	i	nt	i
C=C(C)COc1ccc(-c2[nH]ncc2Oc2ccccc2OC)c(O)c1	i	i	i	i	79.5	i
CCN1CCN(C(C)C(=O)NC2CCCCC2)CC1 (stereo not drawn)	i	nt	nt	i	nt	i
O=C(O)CCC(=O)N1CCN(c2nc(-c3ccccc3Cl)c3cc(Br)ccc3n2)CC1	i	i	i	i	99.2	i
C/C(=C\c1ccccc1)CN1CCN(Cc2ccc(C)o2)C(CCO)C1 (stereo not drawn)	i	nt	nt	i	nt	i
C=CCn1c(SCC(=O)N2CCCCC2)nc(O)cc1=O	i	i	48	i	i	i
COc1ccc(OCC(=O)N/N=C/c2ccsc2)cc1	74	i	i	i	i	i
Cc1nc(NC(=O)c2ccc(-c3cc4ccccc4oc3=O)cc2)ccc1Br	i	i	i	i	i	i
CC12CC3CC(C)(C1)CC(CN)(C3)C2	i	i	i	i	i	i
Cc1cc(C)nc(NS(=O)(=O)c2ccc(NC(=O)c3ccc4c(c3)OCCO4)cc2)n1	i	nt	nt	i	nt	i
CCCCCCCCCC(=O)NNC(=O)c1c(O)c2ccccc2n(CCC)c1=O	i	nt	nt	i	nt	i
c1ccc(-c2cc(N3CCOCC3)nc3ccccc23)cc1	i	i	94	i	i	i
COc1ccc(C(=O)NC(=S)NNC(=O)c2cnccn2)cc1OC	i	i	i	i	90	i
CC(=O)Oc1ccc2c(c1)Oc1cc(OC(C)=O)ccc1C21OC(=O)c2ccccc21	i	i	i	16	i	i
OC(CN1c2ccccc2Sc2ccccc21)Cn1nnc2ccccc21 (stereo not drawn)	i	i	i	i	i	i
Cc1oc2cc(OCC(=O)O)ccc2c(=O)c1Oc1ccccc1	i	i	i	i	i	i
COc1cccc(OC)c1C1=NC(C)(C)CO1	i	nt	nt	i	nt	i
SMILES	NCF1 inh	sdo1 growth	Yeast life ext	RBBP9 inhibitor	Yeast growth inh	Tb hexokinase
Cc1nc(N2CCN(C)CC2)c2sc(=S)n(C)c2n1	106	i	i	i	i	i
COCCCNC(CC(=O)Nc1ccc(OC)cc1OC)C(=O)O (stereo not drawn)	i	i	101.4	i	i	i
Cn1cnnc1Sc1ccc(C(F)(F)F)cc1[N+](=O)[O-]	i	nt	nt	i	nt	i
CC(C)C(c1nnnn1Cc1ccccc1)N1CCN(Cc2ccc3c(c2)OCO3)CC1 (stereo not drawn)	i	i	64.7	i	i	i
CC(=O)Nc1cccc(OCCCNC(=O)c2cccc3ccccc23)c1	i	nt	nt	i	nt	i
COc1ccc(SN=C2C(C)=CC(=O)C=C2C)cc1	38	nt	nt	i	nt	i
O=C(Nc1ccc(Br)cn1)c1cccc(-c2cc3ccccc3oc2=O)c1	37	i	76	i	i	i
O=C(N=Nc1c(O)[nH]c2ccc(Br)cc12)c1cc(-c2cccs2)nc2ccccc12	60	nt	nt	i	nt	i
CCC(NC(=O)NNC(=O)c1ccncc1)(C(F)(F)F)C(F)(F)F	i	nt	nt	i	nt	i
Cc1ccc(C2=NN(C(=O)CCl)C(c3cccs3)C2)o1 (stereo not drawn)	i	i	35.3	i	i	i
COc1ccc(/C(C)=N/NC(=O)c2ccc(CSc3cccc4cccnc34)cc2)cc1OC	i	i	i	i	71	i
O=C(Nc1ccc(N2CCOCC2)cc1N1CCOCC1)c1ccc([N+](=O)[O-])cc1	i	i	i	i	i	i
CCOC(=O)COc1cc([N+](=O)[O-])cc2cccnc12	i	nt	nt	i	nt	i
COc1ccc(C(CNC(=O)c2ccccc2C)N2CCCC2)cc1 (stereo not drawn)	i	i	i	i	i	i
O=C(CN1C(=O)S/C(=C\c2ccc(Cl)cc2)C1=O)NNC(=O)c1ccccc1O	48.8	i	i	i	i	i
CC(O)c1nc2ccccc2n1CC(=O)Nc1ccc(F)cc1Cl (stereo not drawn)	i	nt	nt	i	nt	i
CCOC(=O)c1sc2nc3c(SCC(=O)O)cc(C(=O)c4ccccc4O)cn3c(=O)c2c1C	i	nt	nt	i	nt	i
O=C(CSc1cccc2cccnc12)N1CCCC1	i	i	i	i	i	i
N#Cc1cc(C(=O)c2cc(F)ccc2O)cn(-c2nccs2)c1=O	i	i	41.4	i	i	i
Cc1ccc(NC(=S)N/C(=N/S(=O)(=O)c2ccccc2)c2ccccc2)cc1	164	i	i	i	i	i
CC(NC(=O)COC(=O)C1CSC2(C)CCC(=O)N12)C12CC3CC(CC(C3)C1)C2 (stereo not drawn)	i	nt	nt	i	nt	i
CCOC(=O)c1sc(=S)n(-c2ccccc2Cl)c1C	i	nt	nt	i	nt	i
O=C(/C=C/c1ccc(F)cc1)c1cc(Br)ccc1O	i	nt	nt	i	nt	i
COc1ccc(C(C)=O)cc1COC(=O)CNC(=O)c1ccc(Cl)cc1	193.7	i	i	i	i	i
Cn1c(N2CCOCC2)c(/C=N/OC(=O)c2ccc(F)cc2)c2ccccc21	i	i	i	i	85	i
SMILES	NCF1 inh	sdo1 growth	Yeast life ext	RBBP9 inhibitor	Yeast growth inh	Tb hexokinase
Cc1nc2ccccc2c2nc3ccccc3n12	i	i	i	i	92	i
Cn1c(N2CCOCC2)c(/C=N/O)c2ccccc21	i	nt	nt	i	nt	i
COc1ccc(C2C(C(=O)c3ccccc3)=C(C)Nc3nc4ccccc4n32)cc1OC (stereo not drawn)	34	i	i	i	i	i
CCOc1ccc(OCC)c(S(=O)(=O)NCc2ccc3c(c2)OCO3)c1	65.7	i	i	nt	i	i
O=C(/C(=C\c1ccccc1)c1nc2ccccc2[nH]1)c1ccc(Cl)cc1	i	i	i	i	i	i
Cc1ccc(OCC(=O)NNc2c3ccccc3nc3ccccc23)cc1	30	i	i	i	i	i

Source: PubChem BioAssay
